The text below walks through data of PubChem BioAssay.

Test [1] in a line: hit retest on RPL19A-GFP reporter strain – cell-based, S. cerevisiae, flow cytometry, cherry picks, mother/daughter gates, confirmation (AID 2270;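 active = GFP response below 50% of the DMSO control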). Conditions: 3 h, at 10 µM, stronger effect = lower value, 100 = same GFP as DMSO wells. In general terms: In flow cytometry, cells or beads pass a laser one at a time.
Test [2] is described as follows: yeast TOR pathway reporter LAP4-GFP change – cell-based, cherry picks, flow cytometry, mother/daughter gates, confirmation (AID 2271;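 active = GFP response above 150% of the DMSO control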;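 also: ratio of sample to DMSO plate mean so 100% equals DMSO level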). Conditions: S. cerevisiae LAP4-GFP strain, 3 h, at 10 µM, stronger effect = higher value, 100 means same as DMSO control. The method, boiled down: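 System – GFP-fusion yeast strain · Amount – 0.2 OD600 cells · Buffer or medium – SC growth medium · Dosing – single test-compound dose, 10 µM final · Schedule – 3 h treatment at 30 °C with rotation · Detection – GFP by flow cytometry · Read-out – per-gate (all, mother, daughter) GFP response vs DMSO · Benchmarks – positive rapamycin (400 ng/mL), negative DMSO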

Test [3] in a line: TOR pathway reporter MEP2-GFP, retest of hits – S. cerevisiae, flow cytometry GFP, cherry picks, confirmation (AID 2272;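 active = GFP response above 150% of the DMSO control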;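 also: ratio of well signal to plate DMSO mean so 100% equals DMSO level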). As to conditions: S. cerevisiae MEP2-GFP strain, 3 h, at 10 µM, stronger effect = higher value.
A short description of test [4]: yeast AGP1-GFP fluorescence change, single-dose – cell-based, flow cytometry, S. cerevisiae, cherry picks, confirmation (AID 2273).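 Also: median GFP channel fluorescence over the whole cell population gate.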 As to conditions: S. cerevisiae AGP1-GFP strain, 3 h, at 10 µM.
A short description of test [5]: TOR pathway CIT2 reporter hit retest – S. cerevisiae, GFP fusion, cherry picks, mother/daughter gates, confirmation (AID 2274). As to conditions: S. cerevisiae CIT2-GFP strain, flow cytometry, 3 h, at 10 µM, stronger effect = higher value.
[6] abbreviates: measured here: daughter cell gate.
The mark [7] stands for this setting: measured here: mother cell gate.
[8] abbreviates: measured here: daughter cell gate response.
[9] abbreviates: measured here: mother cell gate response.

Active and inactive are the calls of the source.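 The calls were made as follows, unless noted: active = GFP response above 150% of the DMSO level; inconclusive = fewer than 70 events counted for a yeast strain; inactive = the rest.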

In the case of `COc1ccc(CC(=O)NCc2ccccn2)cc1OC`, the GFP response vs DMSO is 97.6% (inactive) in test [1], 97.8% in test [1] (setting [6]), 98% in test [1] (setting [7]) and 100% (inactive) in test [3]. The GFP response relative to DMSO in test [2] is 93.8% (inactive); in test [2] (setting [8]), 95.6%; in test [2] (setting [9]), 96.2%. The GFP response, % of DMSO in test [4] was 100% (inactive); in test [5], 97.8% (inactive); in test [5] (setting [6]), 96.5%; in test [5] (setting [7]) it was 95.5%.
With `CCOC(=O)c1ccc(NC(=O)CCc2nc(-c3ccccc3)no2)cc1`, the GFP response vs DMSO is 97.3% (inactive) in test [1], 97% in test [1] (setting [6]), 97.5% in test [1] (setting [7]) and 106% (inactive) in test [3]. Further, the GFP response relative to DMSO is 107% (inactive) in test [2], 107% in test [2] (setting [8]) and 108% in test [2] (setting [9]). Moreover, the GFP response, % of DMSO was 99.3% (inactive) in test [4], 101% (inactive) in test [5], 101% in test [5] (setting [6]) and 98.2% in test [5] (setting [7]).
Consider `Cc1ccc(C=C2C(Cl)=C(Cl)C(Cl)=C2Cl)cc1`, for which the GFP response vs DMSO was 103% (inactive) in test [1], 102% in test [1] (setting [6]), 97.7% in test [1] (setting [7]) and 114% (inactive) in test [3]. For the same molecule, the GFP response relative to DMSO in test [2] was 148% (inactive); in test [2] (setting [8]), 139%; in test [2] (setting [9]), 161%. The GFP response, % of DMSO in test [4] was 105% (inactive); in test [5], 106% (inactive); in test [5] (setting [6]), 105%; in test [5] (setting [7]), 94.7%.
`CS(=O)(=O)N1N=C(c2ccco2)CC1c1ccc(Br)cc1` (configuration not stated): the GFP response vs DMSO in test [1] is 98.4% (inactive); in test [1] (setting [6]) it was 98.1%; in test [1] (setting [7]), 99.2%; in test [3], 100% (inactive). Besides, the GFP response relative to DMSO in test [2] was 103% (inactive); in test [2] (setting [8]), 104%; in test [2] (setting [9]), 103%. For the same molecule, the GFP response, % of DMSO in test [4] was 96.8% (inactive); in test [5] it was 103% (inactive); in test [5] (setting [6]), 103%; in test [5] (setting [7]) it was 101%.
As to `Cc1cc(N2CCOCC2)n2nc(C)c(-c3ccccc3)c2n1`, the GFP response vs DMSO was 103% (inactive) in test [1], 100% in test [1] (setting [6]), 102% in test [1] (setting [7]) and 101% (inactive) in test [3]. In addition, the GFP response relative to DMSO in test [2] is 98.2% (inactive); in test [2] (setting [8]), 95.9%; in test [2] (setting [9]) it was 97.3%. Moreover, the GFP response, % of DMSO in test [4] is 101% (inactive); in test [5] it was 98.8% (inactive); in test [5] (setting [6]), 97.4%; in test [5] (setting [7]), 98.1%.
In the case of `O=C(NC(=S)NNC(=O)c1ccc(Cl)cc1Cl)c1cccnc1`, the GFP response vs DMSO in test [1] is 102% (inactive); in test [1] (setting [6]), 103%; in test [1] (setting [7]), 102%; in test [3], 101% (inactive). The GFP response relative to DMSO is 97.3% (inactive) in test [2], 96.6% in test [2] (setting [8]) and 98.2% in test [2] (setting [9]). Also, the GFP response, % of DMSO in test [4] is 104% (inactive); in test [5], 98.4% (inactive); in test [5] (setting [6]), 100%; in test [5] (setting [7]), 96.7%.
Regarding `Cc1cc(NCCN2CCOCC2)n2nc(C)c(-c3ccc(Cl)cc3)c2n1`, the GFP response vs DMSO in test [1] is 97.1% (inactive); in test [1] (setting [6]) it was 97%; in test [1] (setting [7]) it was 95.8%; in test [3], 108% (inactive). Besides, the GFP response relative to DMSO in test [2] was 106% (inactive); in test [2] (setting [8]), 101%; in test [2] (setting [9]), 109%. Besides, the GFP response, % of DMSO in test [4] was 98.4% (inactive); in test [5], 100% (inactive); in test [5] (setting [6]), 99.3%; in test [5] (setting [7]) it was 99.3%.
With `Cc1ccc(C(=O)OCC(=O)Nc2ccccc2Sc2ccccc2)cc1C`, the GFP response vs DMSO in test [1] is 99% (inactive); in test [1] (setting [6]), 97.8%; in test [1] (setting [7]), 99.7%; in test [3] it was 96.6% (inactive). For the same molecule, the GFP response relative to DMSO in test [2] was 96.1% (inactive); in test [2] (setting [8]) it was 99.7%; in test [2] (setting [9]), 97.2%. Besides, the GFP response, % of DMSO in test [4] was 99.3% (inactive); in test [5], 103% (inactive); in test [5] (setting [6]), 103%; in test [5] (setting [7]), 105%.
In the case of `Clc1cnc(N/N=C/c2cccs2)c(Cl)c1`, the GFP response vs DMSO in test [1] is 105% (inactive); in test [1] (setting [6]), 100%; in test [1] (setting [7]), 103%; in test [3] it was 126% (inactive). Further, the GFP response relative to DMSO in test [2] is 178% (active); in test [2] (setting [8]), 158%; in test [2] (setting [9]), 172%. Moreover, the GFP response, % of DMSO in test [4] is 98.2% (inactive); in test [5] it was 103% (inactive); in test [5] (setting [6]), 110%; in test [5] (setting [7]), 97.1%.
In the case of `CCc1ccc(NC(=O)c2nc(S(=O)(=O)Cc3ccccc3)ncc2Cl)cc1`, the GFP response vs DMSO in test [1] is 94.8% (inactive); in test [1] (setting [6]) it was 94.2%; in test [1] (setting [7]) it was 93.8%; in test [3] it was 97.5% (inactive). The values for the GFP response relative to DMSO in test [2], in test [2] (setting [8]) and in test [2] (setting [9]) were 126% (inactive), 118% and 124%, respectively. Further, the GFP response, % of DMSO was 96% (inactive) in test [4], 87.8% (inactive) in test [5], 90.9% in test [5] (setting [6]) and 82.8% in test [5] (setting [7]).
Take `N/C(=N\OC(=O)c1cccc(Br)c1)c1ccccc1`: the GFP response vs DMSO in test [1] is 97.2% (inactive); in test [1] (setting [6]), 96.4%; in test [1] (setting [7]), 93.6%; in test [3], 105% (inactive). Further, the GFP response relative to DMSO was 137% (inactive) in test [2], 123% in test [2] (setting [8]) and 143% in test [2] (setting [9]). Also, the GFP response, % of DMSO in test [4] was 64.6% (inactive); in test [5], 140% (inactive); in test [5] (setting [6]) it was 121%; in test [5] (setting [7]) it was 140%.
`CCC(C)(C)NC(=O)C(c1cccs1)N(CC1CCCO1)C(=O)Cn1nnc2ccccc21` (configuration not stated): the GFP response vs DMSO was 95.3% (inactive) in test [1], 95.9% in test [1] (setting [6]), 94.4% in test [1] (setting [7]) and 101% (inactive) in test [3]. Also, the GFP response relative to DMSO in test [2] was 98.9% (inactive); in test [2] (setting [8]), 96%; in test [2] (setting [9]) it was 99.5%. Also, the GFP response, % of DMSO in test [4] is 102% (inactive); in test [5], 101% (inactive); in test [5] (setting [6]) it was 105%; in test [5] (setting [7]), 102%.
As to `Oc1ccc(N=Nc2ccccc2)o1`, the GFP response vs DMSO in test [1] is 111% (inactive); in test [1] (setting [6]) it was 113%; in test [1] (setting [7]), 106%; in test [3], 124% (inactive). For the same molecule, the results for the GFP response relative to DMSO in test [2], in test [2] (setting [8]) and in test [2] (setting [9]) were 180% (active), 153% and 173%, respectively. Moreover, the GFP response, % of DMSO is 111% (inactive) in test [4], 118% (inactive) in test [5], 119% in test [5] (setting [6]) and 110% in test [5] (setting [7]).
For the molecule `COc1ccc(-c2ccc(CCC(=O)O)o2)cc1`, the GFP response vs DMSO in test [1] is 97% (inactive); in test [1] (setting [6]), 95.1%; in test [1] (setting [7]), 96.1%; in test [3], 102% (inactive). The results for the GFP response relative to DMSO in test [2], in test [2] (setting [8]) and in test [2] (setting [9]) were 126% (inactive), 122% and 126%, respectively. Also, the GFP response, % of DMSO is 86.3% (inactive) in test [4], 101% (inactive) in test [5], 97.2% in test [5] (setting [6]) and 101% in test [5] (setting [7]).
On to `Cc1cccc(NC(=O)c2ccccc2O)c1C`, for which the GFP response vs DMSO was 97.3% (inactive) in test [1], 94.7% in test [1] (setting [6]), 96.9% in test [1] (setting [7]) and 99.3% (inactive) in test [3]. Moreover, the GFP response relative to DMSO in test [2] was 112% (inactive); in test [2] (setting [8]), 104%; in test [2] (setting [9]), 116%. The GFP response, % of DMSO in test [4] is 98.4% (inactive); in test [5], 95.8% (inactive); in test [5] (setting [6]) it was 95.8%; in test [5] (setting [7]), 94.9%.
As to `FC(F)(F)c1cc(-c2cccs2)nc2cc(-c3cccs3)nn12`, the GFP response vs DMSO in test [1] was 103% (inactive); in test [1] (setting [6]) it was 102%; in test [1] (setting [7]), 102%; in test [3], 103% (inactive). The figures for the GFP response relative to DMSO in test [2], in test [2] (setting [8]) and in test [2] (setting [9]) were 97% (inactive), 97.5% and 97.3%, respectively. In addition, the GFP response, % of DMSO was 95.1% (inactive) in test [4], 93% (inactive) in test [5], 92% in test [5] (setting [6]) and 94.4% in test [5] (setting [7]).
With `COC(=O)c1ccc(/C=N/OCC(=O)NCCc2ccc(OC)c(OC)c2)cc1`, the GFP response vs DMSO in test [1] was 99% (inactive); in test [1] (setting [6]), 99%; in test [1] (setting [7]), 98.7%; in test [3], 102% (inactive). Further, the GFP response relative to DMSO in test [2] is 97.4% (inactive); in test [2] (setting [8]) it was 102%; in test [2] (setting [9]) it was 97.2%. For the same molecule, the GFP response, % of DMSO in test [4] was 102% (inactive); in test [5] it was 107% (inactive); in test [5] (setting [6]) it was 106%; in test [5] (setting [7]), 107%.
